Measured values: paper PMC3180826 (ACS chemical neuroscience, 2010)
Substitutions are numbered along the chain they refer to.

What was measured:
hM2 = molecular target: T1, hM2 (Homo sapiens, UniProt P08172); assay: Calcium mobilization assay, agonist mode, M2; type: cell-based; conditions: up to 30 μM
T1 sequence (P08172 1-466): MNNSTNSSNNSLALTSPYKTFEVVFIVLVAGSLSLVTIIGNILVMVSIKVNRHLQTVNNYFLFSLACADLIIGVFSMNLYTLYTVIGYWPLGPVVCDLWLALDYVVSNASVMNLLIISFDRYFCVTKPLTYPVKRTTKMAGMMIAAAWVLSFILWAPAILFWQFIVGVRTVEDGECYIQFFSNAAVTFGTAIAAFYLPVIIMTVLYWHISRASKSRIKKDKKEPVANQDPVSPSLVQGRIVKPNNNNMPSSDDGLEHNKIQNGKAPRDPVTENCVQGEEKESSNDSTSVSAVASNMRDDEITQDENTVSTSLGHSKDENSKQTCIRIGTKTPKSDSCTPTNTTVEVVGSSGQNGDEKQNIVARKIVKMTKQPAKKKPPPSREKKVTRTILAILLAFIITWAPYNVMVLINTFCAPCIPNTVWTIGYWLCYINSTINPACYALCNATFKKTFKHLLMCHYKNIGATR
How it was run: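 CHO-K1 cells stably expressing hM2/Gqi5 or rM4/Gqi5 (6 × 10^4 cells/well), or hM3 or hM5 (5 × 10^4 cells/well), were cultured overnight at 37 °C in 5% CO2. Cells were loaded with 2 μM Fluo-4 AM for 1 h at 37 °C in HBSS with 20 mM HEPES and 2.5 mM probenecid, pH 7.4. Eight-point test compound concentration series were added at 19 s of a 130 s read. Calcium flux was read as fluorescence fold over basal.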

rM1 K392D/E397V/E401H = molecular target: T2, rM1 K392D/E397V/E401H (Rattus norvegicus, UniProt P08482, E397V/E401H/K392D); assay: Calcium mobilization, transiently transfected rM1 triple mutant CHO cells; type: cell-based; conditions: compared with wt rM1
T2 sequence (P08482 1-460 K392D/E397V/E401H): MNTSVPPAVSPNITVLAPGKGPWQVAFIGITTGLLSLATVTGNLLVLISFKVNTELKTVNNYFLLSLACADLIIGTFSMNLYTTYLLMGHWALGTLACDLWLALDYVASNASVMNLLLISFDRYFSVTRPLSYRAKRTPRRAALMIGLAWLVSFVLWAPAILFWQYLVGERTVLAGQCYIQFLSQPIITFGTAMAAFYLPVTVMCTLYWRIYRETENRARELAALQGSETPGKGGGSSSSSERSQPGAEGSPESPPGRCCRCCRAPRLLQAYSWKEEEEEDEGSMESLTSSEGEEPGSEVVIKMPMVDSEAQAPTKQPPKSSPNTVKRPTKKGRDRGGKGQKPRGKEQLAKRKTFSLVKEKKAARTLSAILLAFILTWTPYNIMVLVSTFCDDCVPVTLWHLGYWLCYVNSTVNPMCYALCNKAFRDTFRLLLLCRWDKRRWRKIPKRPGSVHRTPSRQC
How it was run: (§1)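 CHO-K1 cells were transiently transfected overnight at 37 °C with 10 μg of mutant rat M1 cDNA in pcDNA3.1+ using Fugene 6, then plated for the calcium assay. They were loaded with 2 μM Fluo-4 AM for 1 h at 37 °C in HEPES/probenecid-buffered HBSS, pH 7.4. Test compound dose–response series were added at 19 s. Calcium mobilization was measured as fluorescence increase over basal.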

rM1 E397V = molecular target: T3, rM1 E397V (Rattus norvegicus, UniProt P08482, E397V); assay: Calcium mobilization, rM1 E397V mutant CHO-K1 cells; type: cell-based; conditions: compared with wt rM1
T3 sequence (P08482 1-460 E397V): T2 sequence (P08482 1-460 K392D/E397V/E401H) with D392K, H401E
How it was run: as §1

rM1 E397D = molecular target: T4, rM1 E397D (Rattus norvegicus, UniProt P08482, E397D); assay: Calcium mobilization, rM1 E397D mutant CHO-K1 cells; type: cell-based; conditions: compared with wt rM1
T4 sequence (P08482 1-460 E397D): T2 sequence (P08482 1-460 K392D/E397V/E401H) with D392K, V397D, H401E
How it was run: as §1

[1] = Plasma-brain exposure profile PK study; type: in vivo; conditions: rat
How it was run: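 Test compound was dissolved in sterile water at 5 mg/mL and dosed at 10 mg/kg ip in male Sprague–Dawley rats (225–250 g). Plasma and brain were collected at 0.5, 1, 2, 4 and 8 h, with three rats per time point. Brains were homogenized 1:3 in PBS, and samples were extracted by acetonitrile/0.1% formic acid precipitation with internal standard. Quantification was by LC-MS/MS SRM (10–2000 ng/mL calibration), with noncompartmental analysis.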

Compound: CCOC(=O)N1CCC(NCCNC(=O)c2ccccc2)CC1 [VU0184670, ethyl 4-(2-benzamidoethylamino)piperidine-1-carboxylate]
- agonist activity at M2 (hM2): no activity
- functional response at K392D/E397V/E401H triple mutant (rM1 K392D/E397V/E401H): almost completely ablated
- functional activity at E397V mutant (rM1 E397V): mild reduction in potency and efficacy
- functional potency at E397D mutant (rM1 E397D): Not much potency appeared to be lost
- brain level ([1]; 10 mg/kg i.p., brain): 14.49012 ± 2.66382 µg/mL
- plasma level ([1]; 10 mg/kg i.p., plasma): 0.31186 ± 0.02077 µg/mL
- central penetrance ([1]; i.p. administration): centrally-penetrant
